# D1 mod – D1 CRE-luciferase signal change, two-sided – cell-based, HEK293 D1, dopamine EC30, D1 allosteric modulator project, primary screen | D(1A) dopamine receptor (Homo sapiens), P21728 | dopamine EC30 potentiation; actives deviate in either direction | B-score at 10 µM | hit rate 5.9% among 58,000;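 active means luminescence count or its row- and column-corrected plate score outside the 99.7% band of the plate's sample wells, on either side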
# hDAT+cocaine – changed hDAT dopamine uptake under cocaine IC80, either direction, primary screen, cocaine antagonist project, cell-based, LLC-PK1 hDAT, [14C]-dopamine uptake, MLSMR | Sodium-dependent dopamine transporter (Homo sapiens), Q01959 | LLC-PK1 hDAT cells, [14C]-dopamine uptake with cocaine IC80; actives deviate in either direction | B-score at 10 µM | hit rate 1.3% among 110,000;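 active means Z score or B-score, a plate-position-corrected score, falls beyond the plate's 99.7% confidence bounds, in either direction; inactive means both scores lie inside the 99.7% bounds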
# Target sequence (Q01959 whole entry, looked up): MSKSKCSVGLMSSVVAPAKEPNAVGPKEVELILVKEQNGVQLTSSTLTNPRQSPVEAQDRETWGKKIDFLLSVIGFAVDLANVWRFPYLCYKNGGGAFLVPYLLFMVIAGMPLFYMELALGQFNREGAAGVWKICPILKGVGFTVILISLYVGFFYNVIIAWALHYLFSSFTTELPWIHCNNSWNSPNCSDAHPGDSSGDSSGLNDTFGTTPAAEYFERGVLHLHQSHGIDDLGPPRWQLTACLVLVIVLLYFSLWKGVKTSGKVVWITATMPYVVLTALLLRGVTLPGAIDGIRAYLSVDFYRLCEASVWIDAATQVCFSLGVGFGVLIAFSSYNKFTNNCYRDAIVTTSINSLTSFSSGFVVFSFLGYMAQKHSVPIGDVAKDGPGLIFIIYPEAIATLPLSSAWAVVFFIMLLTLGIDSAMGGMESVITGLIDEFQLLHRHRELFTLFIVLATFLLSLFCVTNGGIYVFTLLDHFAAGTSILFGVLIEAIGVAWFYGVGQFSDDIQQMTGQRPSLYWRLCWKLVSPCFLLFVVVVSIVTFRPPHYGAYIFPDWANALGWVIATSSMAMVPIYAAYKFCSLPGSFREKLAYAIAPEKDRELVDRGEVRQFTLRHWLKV
# E coli WT exp – growth inhibitors of wild-type E. coli, primary screen, strain BW25113, expanded library, OD600 | hit rate 0.15% among 98,000 | growth inhibition, % at 100 µM | OD600 absorbance | AID 710, 2007;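 active means growth inhibition above about 50% at one test dose, limit read from the data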;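 further: growth measured after 20 h incubation at 37 °C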
# PostGolgi ctrl – growth inhibition of yeast control strain, primary screen, counter-screen for post-Golgi transport modulator project; efflux-deficient yeast background strain, growth absorbance A615, 16 h; inhibition, % at 10 µM; hit rate 5% among 98,000; AID 738, 2007
# PostGolgi yeast – phenotypic screen on post-Golgi transport, primary screen. post-Golgi transport phenotypic cell assay. inhibition, % at 10 µM. hit rate 0.9% among 98,000. AID 739, 2007;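 further: yeast cells grown in 1536-well plates; yeast grown about 18 h at 30C before absorbance read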
# Ecoli tolC – growth inhibitors of E. coli tolC mutant, primary screen, strain BW25113 ΔtolC::kan, 384-well | OD615 | growth inhibition, % at 10 µM (by protocol) | hit rate 2.2% among 65,000;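 active means growth inhibition at or above a cutoff equal to the mean over every tested compound plus 3 SD, cut at about 60% in these data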;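 further: growth measured after 20 h incubation at 37 °C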
#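 Test system: E. coli BW25113 ΔtolC::kan bacteria; incubation: 37 °C, 20 h exposure; medium: LB broth supplemented with 50 µg/mL kanamycin; read-out basis: percent growth inhibition; signal: A615 absorbance measurement; compound: 10 µM final, single dose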
# D1 mod confirm – D1 receptor positive allosteric modulators, retest, confirmation, cell-based, HEK293 D1, CRE-luciferase, duplicate | hit rate 88% among 2,200 | dopamine EC30 potentiation; stronger effect = higher value | luminescence at 10 µM | shares compounds with D1 mod;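 active means luminescence in either of two replicates above the same-plate mean plus 3 SD of the low-dose dopamine control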
# D1 no dopamine – D1 receptor agonism without dopamine, confirmation, mechanism study for D1 allosteric modulator project, cell-based, HEK293 D1, CRE-luciferase, secondary assay 1 | luminescence at 10 µM | luminescence, no dopamine; stronger effect = higher value | shares compounds with D1 mod | AID 646, 2007 | hit rate 0.8% among 1,900; in the data active means luminescence above about 3900
# Isoprot counter – isoproterenol response counter-screen activity for D1 modulators; AID 647; hit rate 63% among 2,200; shares compounds with D1 mod; HEK293 D1 CRE-luciferase, isoproterenol EC30 counter-screen; calls only at 10 µM;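 active means luminescence in either replicate above plate mean of wells with a partly effective reference agonist dose plus 3 SD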;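 further: isoproterenol raises cAMP through native beta-adrenoceptor Gs so signal bypasses D1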
# Hits are given with their value; n = inactive; x = no result shown; + = active, no number. In the library only some 9.3% were active in any assay of this set; here they are far more common. Unless noted, no stated cut-off is given here; in the data, active means inhibition above about 30%; inactive means the rest.
SMILES,D1 mod,hDAT+cocaine,E coli WT exp,PostGolgi ctrl,PostGolgi yeast,Ecoli tolC,D1 mod confirm,D1 no dopamine,Isoprot counter
COc1cc(OC)c(-c2nn3c(C4CCCCC4)nnc3s2)cc1OC,5.2,n,n,n,n,n,10724,n,+
Cc1cc(-c2nnc3sc(C4CCCCC4)nn23)n[nH]1,7.8,n,n,n,n,n,14928,x,+
CCOC(=O)n1c(=O)n(Cc2c(Cl)cccc2Cl)c2ccccc21,x,n,n,n,n,x,x,x,x
COc1ccc(S(=O)(=O)N2CCN(c3nc4ccccc4nc3-n3nc(C)cc3C)CC2)cc1,n,n,n,n,n,n,x,x,x
COc1cc2c(cc1OC)C1=C(C#N)CN(C3CCCCC3)CN1CC2,4.2,n,n,n,n,n,14420,n,+
O=C(CSc1nnnn1-c1ccccc1)N1CCc2ccccc2C1,5.4,n,n,n,n,n,5840,x,n
O=C(CCn1c(=O)oc2ccccc21)Nc1cccc(Cl)c1,14,n,n,n,n,n,n,n,n
O=c1cc(-c2ccccc2)nc2n1Cc1ccccc1-2,13,n,n,n,n,n,11948,x,+
COC(=O)c1ccc(CSc2nc3c(cnn3-c3ccccc3)c(=O)[nH]2)o1,6.5,n,n,n,n,n,12392,n,+
Cc1cccc(C)c1NC(=O)COc1cccc(/C=N/NC(=O)C(=O)NCc2ccccc2)c1,x,n,n,n,n,x,x,x,x
O=C(CCCn1c(=O)[nH]c2cc(Cl)ccc2c1=O)NCCCN1CCCC1=O,n,n,n,n,n,n,x,x,x
CCOC(=O)c1sc(NC(=O)COC(=O)Cn2cnc3ccccc32)c(C(=O)OCC)c1C,5,x,n,n,n,n,9720,n,n
C=CCOC(=O)Nc1c(C(=O)OC)[nH]c2ccc(Cl)cc12,n,n,n,n,n,n,x,x,x
COc1ccc(Nc2nc(N)nc(CSc3n[nH]c(-c4ccccc4)n3)n2)cc1,5,n,n,30,n,n,6616,n,+
COc1cc(OC)cc(C(=O)Nc2cccc(N3CCCC3)c2)c1,n,n,n,n,n,n,x,x,x
CC(C)CCSc1nc(N)c(C#N)cc1C#N,7.7,n,n,n,n,n,14056,n,+
CC(C)(C)c1ccc(OCC(O)CSc2ncn[nH]2)cc1 (stereo not drawn),x,n,n,n,n,x,x,x,x
Cc1csc(/C(=N\O)c2csc(C)n2)n1,n,n,n,n,n,n,x,x,x
O=C(Nc1cc(Cl)ccc1N1CCOCC1)c1cnccn1,3.1,n,n,n,n,n,7880,n,n
COC(=O)c1cc(CSc2nnc(NC3CCCCC3)s2)oc1C,10,n,n,n,n,n,10504,n,+
CCn1c(=O)c2c3c(sc2n2c(=S)[nH]nc12)CCC3,x,n,n,n,n,x,x,x,x
COc1ccc(S(=O)(=O)N2CCc3ccccc32)cc1C(=O)OCc1nnc(-c2ccccc2)o1,3.2,n,n,n,n,n,7576,n,+
O=C(NCCc1ccc(Cl)cc1)C1CCC(=O)N1C1CCCC1 (stereo not drawn),n,n,n,n,n,n,x,x,x
COc1cccc(CNS(=O)(=O)/C=C/c2ccc3c(c2)OCO3)c1,x,n,n,n,n,x,x,x,x
CCc1nc(N2CCCCC2)c2oc3ccccc3c2n1,6.3,n,n,n,n,100,6440,n,n
O=C(NCc1ccco1)C(c1cccnc1)N(C(=O)Cn1nnc2ccccc21)c1ccc(F)cc1 (stereo not drawn),n,n,n,n,n,n,x,x,x
COC(=O)c1cc(CSc2nnc(-c3ccccc3)c(-c3ccccc3)n2)oc1C,n,n,n,n,n,n,x,x,x
